Data published in paper PMC2610486 (Bioorganic & medicinal chemistry, 2008).

What was measured:
CYP3A4 = CYP3A4 (Homo sapiens, UniProt P08684); assay: Testosterone-6-hydroxylase activity in HepG2/C3A cell culture; type: cell-based; conditions: HepG2/C3A cultures; 50 µM testosterone, 48 hr
Procedure, shortened: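 Confluent HepG2 cultures were pre-incubated 4 h with test compound or ethanol control, then 50 µM testosterone was added. After 48 h incubation, medium was extracted with ethyl acetate and 6-hydroxytestosterone, as its trimethylsilyl ether, was quantified by GC-MS. Results are percent inhibition, given as means and standard deviation.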

HepG2 cells = type: cell-based, human; conditions: HepG2 cultures
[1] = molecular target: T1, Cyp4F2 (tocopherol-ω-hydroxylase) (Homo sapiens, UniProt P78329); assay: Inhibition of γ-tocopherol metabolism; type: cell-based; conditions: HepG2 cells; at concentrations as low as 250 nM
T1 sequence (P78329 5-520): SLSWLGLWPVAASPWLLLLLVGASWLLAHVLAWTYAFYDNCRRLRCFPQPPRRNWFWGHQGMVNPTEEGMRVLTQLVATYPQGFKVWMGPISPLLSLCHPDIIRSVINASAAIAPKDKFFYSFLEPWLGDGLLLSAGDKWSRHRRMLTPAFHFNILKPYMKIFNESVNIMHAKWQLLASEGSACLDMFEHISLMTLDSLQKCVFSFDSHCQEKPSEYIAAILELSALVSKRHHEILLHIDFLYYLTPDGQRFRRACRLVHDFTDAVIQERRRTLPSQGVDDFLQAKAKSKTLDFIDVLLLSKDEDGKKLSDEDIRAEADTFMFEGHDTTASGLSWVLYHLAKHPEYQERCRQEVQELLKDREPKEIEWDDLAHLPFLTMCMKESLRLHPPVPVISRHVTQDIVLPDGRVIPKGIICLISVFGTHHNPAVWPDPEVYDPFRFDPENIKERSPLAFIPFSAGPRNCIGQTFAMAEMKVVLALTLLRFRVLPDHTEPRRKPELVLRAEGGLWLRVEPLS

tocopherol ω-hydroxylase = assay: Tissue enrichment in δ-tocopherol in mice fed δ-tocopherol with or without 1; type: in vivo, mouse
Procedure, shortened: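 Two groups of three male FVB/N mice were fed 10 days on ground chow with δ-tocopherol (6000 mg/kg diet), with or without test compound (500 mg/kg diet). Compound in ethanol and δ-tocopherol were premixed in diglyceride oil, then added to chow. Mice were fasted 5 h and euthanised. Plasma, liver and bile tocopherols were measured by GC-MS with d9-α-tocopherol internal standard. Results are δ-/α-tocopherol ratios, given as means and SD.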

[2] = male FVB/N mice, 500 mg 1 per kg diet with δ-tocopherol 6000 mg per kg diet, 10 days, P<0.05

Chain of CYP3A4 (P08684 whole entry): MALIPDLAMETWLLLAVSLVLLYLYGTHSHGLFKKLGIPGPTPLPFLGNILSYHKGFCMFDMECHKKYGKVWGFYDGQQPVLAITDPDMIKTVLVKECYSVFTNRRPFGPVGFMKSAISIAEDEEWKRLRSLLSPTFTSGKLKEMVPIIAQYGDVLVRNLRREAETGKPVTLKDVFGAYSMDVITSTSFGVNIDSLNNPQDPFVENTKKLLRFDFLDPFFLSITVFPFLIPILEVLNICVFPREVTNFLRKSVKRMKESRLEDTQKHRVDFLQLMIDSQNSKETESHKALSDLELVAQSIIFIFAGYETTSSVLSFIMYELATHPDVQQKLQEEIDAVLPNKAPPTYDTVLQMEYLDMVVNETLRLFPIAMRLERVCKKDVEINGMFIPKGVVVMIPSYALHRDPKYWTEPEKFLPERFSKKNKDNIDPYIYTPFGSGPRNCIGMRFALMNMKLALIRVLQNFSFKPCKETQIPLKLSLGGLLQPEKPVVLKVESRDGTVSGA

Compound | Effect on testosterone-6-hydroxylase (CYP3A4) activity (qualitative) (CYP3A4) | Effect on total cell protein (HepG2 cells) | Morphology of monolayers (HepG2 cells) | Inhibition of γ-tocopherol metabolism [1] | Level of δ-tocopherol in mice (tocopherol ω-hydroxylase; 1 at 500 mg per kg of diet that also contained δ-tocopherol) | Change in δ-tocopherol / α-tocopherol ratio in bile (tocopherol ω-hydroxylase; [2]) | Change in δ-tocopherol / α-tocopherol ratio in liver (tocopherol ω-hydroxylase; [2]) | Effect on α-tocopherol status (tocopherol ω-hydroxylase; mice fed δ-tocopherol with or without 1)
Cc1c(C)c2c(c(C)c1O)CC[C@@](C)(CCCCCCCCCn1ccnc1)O2 [Compound 1, (R)-2-(9-(1H-imidazol-1-yl)nonyl)-2,5,7,8-tetramethylchroman-6-ol] | inhibited | no effect | normal | complete inhibition | raised | tripled | doubling | no evidence that α-tocopherol status was affected
Cc1c(C)c2c(c(C)c1O)CC[C@@](C)(CCCCCCCCCn1cncn1)O2 [Compound 2, (R)-2-(9-(1H-1,2,4-triazol-1-yl)nonyl)-2,5,7,8-tetramethylchroman-6-ol] | inhibited |  |  |  |  |  |  | 
Cc1c(C)c2c(c(C)c1O)CC[C@@](C)(CCCCCCCCCn1ccnn1)O2 [Compound 3, (R)-2-(9-(1H-1,2,3-triazol-1-yl)nonyl)-2,5,7,8-tetramethylchroman-6-ol] | inhibited |  |  |  |  |  |  | 
